The results in this text go back to ChEMBL document CHEMBL1641375, “Antitumor agents 279. Structure-activity relationship and in vivo studies of novel 2-(furan-2-yl)naphthalen-1-ol (FNO) analogs as potent and selective anti-breast cancer agents” (2011).

≈ marks a conversion by molar mass, not a printed value. Where only a bound is given, the exact number is not on record here.

The subject of assay [1] is DU-145. The experiment in a line: Cytotoxicity against human DU145 cells after 72 hrs by MTT assay. Format: functional. As to conditions: DU-145, 72 h, read-out: ED50 (the source's name). The procedure, abridged:
(§1)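 Focused human tumour panel: A549 (non-small cell lung), DU145 (prostate), KB (nasopharyngeal), KB-VIN (MDR KB subline selected with vincristine), MDA-MB-231 (ER-negative basal-like breast), SK-BR-3 (ER-negative, HER2-overexpressing luminal-like breast), ZR-75-1 (ER-positive, HER2-overexpressing luminal-like breast). Run by previously published methods.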
Background: Tetrazolium dyes change colour on reduction, which living cells bring about.

Assay [2] relates to SK-BR-3. The assay can be described thus: Cytotoxicity against human SKBR3 cells after 72 hrs by MTT assay. The assay is classed as functional. As to conditions: SK-BR-3, 72 h, read-out: ED50 (the source's name). The procedure, abridged:
as §1

The test system of assay [3] is MDA-MB-231. The assay can be described thus: Cytotoxicity against human MDA-MB-231 cells after 72 hrs by MTT assay. Format: functional. The following applies: MDA-MB-231, 72 h, read-out: ED50 (the source's name). The procedure, abridged:
as §1

The test system of assay [4] is A549. The assay can be described thus: Cytotoxicity against human A549 cells after 72 hrs by MTT assay. As to conditions: A549, 72 h, read-out: ED50 (the source's name). The assay is classed as functional. The gist of the method:
as §1

A short description of assay [5]: Cytotoxicity against human KBVIN cells after 72 hrs by MTT assay. The following applies: read-out: ED50 (the source's name). The assay is classed as functional. The gist of the method:
as §1

Assay [6] relates to KB. The experiment in a line: Cytotoxicity against human KB cells after 72 hrs by MTT assay. Format: functional. The following applies: read-out: ED50 (the source's name). The procedure, abridged:
as §1

Assay [7] relates to ZR-75-1. The experiment in a line: Cytotoxicity against human ZR-75-1 cells after 72 hrs by MTT assay. Format: functional. The following applies: ZR-75-1, 72 h, read-out: ED50 (the source's name). The procedure, abridged: as §1
A short description of assay [8]: Inhibition of mammary epithelial cells proliferation in Brca1/p53-deficient C57BL/6 and 129/Sv mouse assessed as reduction of BrdU positive cells at 0.1 mg, po qd for 11 days relative to control in presence of bromodeoxyuridine treated orally with drinking water last 3 days of treatment. Format: functional, Epithelial cell. As to conditions: in the assay text read “ip qd” for “po qd”. The procedure, abridged:
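Three-month-old Brca1f11/f11p53f5&6/f5&6Crec or wild-type mice (mixed C57BL/6 and 129/Sv background) dosed 0.1 mg i.p. daily for 11 days. Dosing solution was 10 µL of a 10 mg/mL DMSO stock with 30 µL 40% PEG and 60 µL 0.9% NaCl; vehicle lacked compound. BrdU given in drinking water over the last 3 days. Glands fixed in 4% paraformaldehyde, paraffin-sectioned, citrate pH 6.0 antigen retrieval, anti-BrdU 1:1000. BrdU-positive cells per duct counted over ≥15 ducts/animal, ≥3 mice/genotype.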

Assay [9] in a line: Inhibition of mammary epithelial cells proliferation in Brca1/p53-deficient C57BL/6 and 129/Sv mouse assessed as reduction of mammary gland branching point at 0.1 mg, po qd for 11 days relative to control. The assay is classed as functional, Epithelial cell. As to conditions: in the assay text read “ip qd” for “po qd”. The gist of the method: (§2)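 Three-month-old Brca1/p53-deficient or wild-type mice (C57BL/6 × 129/Sv background) received 0.1 mg i.p. daily for 11 days in DMSO/40% PEG/0.9% NaCl, or vehicle alone. Mammary gland whole mounts were fixed in Carnoy's fixative for 3 h and stained with Carmine alum overnight. Branching points were counted in three random areas totalling about 2 mm2.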

For assay [10], the system named is Epithelial cell. The experiment in a line: Inhibition of wild type mammary epithelial cells proliferation in wild type C57BL/6 and 129/Sv mouse assessed as reduction of mammary gland branching point at 0.1 mg, po qd for 11 days relative to control. The assay is classed as functional. The following applies: in the assay text read “ip qd” for “po qd”. The gist of the method:
as §2

In assay [11] the test system is MDA-MB-231. The experiment in a line: Selectivity ratio, ED50 for human MDA-MB-231 cells to ED50 for human SKBR3 cells. Format: functional.
Assay [12] relates to A549. The experiment in a line: Selectivity ratio, ED50 for human A549 cells to ED50 for human SKBR3 cells. Format: functional.
Assay [13] deals with ZR-75-1. The assay can be described thus: Selectivity ratio, ED50 for human ZR-75-1 cells to ED50 for human SKBR3 cells. The assay is classed as functional.
The subject of assay [14] is SK-BR-3. The experiment in a line: Selectivity ratio, ED50 for human KB cells to ED50 for human SKBR3 cells. Format: functional.
Assay [15] concerns SK-BR-3. The experiment in a line: Selectivity ratio, ED50 for human DU145 cells to ED50 for human SKBR3 cells. The assay is classed as functional.
In assay [16] the test system is SK-BR-3. The assay can be described thus: Selectivity ratio, ED50 for human KBVIN cells to ED50 for human SKBR3 cells. Format: functional.

For the compound `CCc1cccc2c(OC)c(-c3occ(C)c3C(=O)OC)ccc12`, the EC50 in assay [1] was determined as 2.2 mg/L (≈ 6.78 µM); in [2] it was 1.2 mg/L (≈ 3.7 µM); in assay [3] it was 2.3 mg/L (≈ 7.09 µM); in assay [4] it was 1.5 mg/L (≈ 4.62 µM); in [5] it was 1.3 mg/L (≈ 4.01 µM); in assay [6] it was 1.7 mg/L (≈ 5.24 µM). Besides, in assay [7], the EC50 was found to be 1.3 mg/L (≈ 4.01 µM).
With `CCc1cccc2c(OC)c(-c3occ(C)c3COCC(F)(F)F)ccc12`, the EC50 was 5.7 mg/L (≈ 15.1 µM) in assay [1]; 5.3 mg/L (≈ 14 µM) in assay [2]; greater than 10 mg/L in assay [4]; 6 mg/L (≈ 15.9 µM) in assay [5]; 6.6 mg/L (≈ 17.4 µM) in assay [6]; 5.3 mg/L (≈ 14 µM) in assay [7].
With `CCc1cccc2c(OC)c(-c3occ(C)c3C(=S)OC)ccc12`, the EC50 worked out at 5.7 mg/L (≈ 16.7 µM) in assay [1]; 6.3 mg/L (≈ 18.5 µM) in assay [2]; 7.1 mg/L (≈ 20.9 µM) in [3]; 6.2 mg/L (≈ 18.2 µM) in [4]; 5.1 mg/L (≈ 15 µM) in [5]; 4.3 mg/L (≈ 12.6 µM) in [6]. In addition, the EC50 in assay [7] came out at 5.8 mg/L (≈ 17 µM).
As to `CCOc1c(-c2occ(C)c2CO)ccc2c(CC)cccc12`, the EC50 was greater than 10 mg/L in assay [1]; 8.8 mg/L (≈ 28.4 µM) in assay [2]; 1.7 mg/L (≈ 5.48 µM) in [3]; greater than 10 mg/L in assay [4]; 6.4 mg/L (≈ 20.6 µM) in assay [5]; greater than 10 mg/L in assay [6]. Also, in assay [7], the EC50 was determined as 1.4 mg/L (≈ 4.51 µM).
Regarding `CCc1cccc2c(OC)c(-c3occ(C)c3COC(C)=O)ccc12`, the EC50 in assay [1] is greater than 10 mg/L; in assay [2], greater than 10 mg/L; in assay [4], greater than 10 mg/L; in assay [5], greater than 10 mg/L; in [6], greater than 10 mg/L; in assay [7], 3.5 mg/L (≈ 10.3 µM).
Regarding `CCc1cccc2c(O)c(-c3occ(C)c3C(=O)O)ccc12`, the EC50 in [1] was determined as 8.7 mg/L (≈ 29.4 µM); in [2], 1 mg/L (≈ 3.37 µM); in assay [5], 7 mg/L (≈ 23.6 µM); in assay [6], 9.1 mg/L (≈ 30.7 µM); in [7] it was 0.3 mg/L (≈ 1.01 µM). For the same compound, the figures for the “inhibition (INH)” value in assay [8], in [9] and in assay [10] were 83%, 70% and 29%, respectively.
Turning to `CCCOC(=O)c1c(C)coc1-c1ccc2c(CC)cccc2c1OC`, the EC50 in assay [1], in [2], in assay [3], in assay [4], in assay [5] and in assay [6] was greater than 10 mg/L in each case. Besides, the EC50 in [7] is greater than 10 mg/L.
Take `CCOc1c(-c2occ(C)c2COC(C)=O)ccc2c(CC)cccc12`: the EC50 is greater than 10 mg/L in assay [1]; greater than 10 mg/L in assay [2]; greater than 10 mg/L in [3]; greater than 10 mg/L in assay [4]; 5.8 mg/L (≈ 16.5 µM) in assay [5]; greater than 10 mg/L in assay [6]. The EC50 in [7] is 4.9 mg/L (≈ 13.9 µM).
As to `CCOc1c(-c2occ(C)c2C(=O)OC)ccc2c(CC)cccc12`, the EC50 in assay [1] came to 1.9 mg/L (≈ 5.61 µM); in assay [2] it was 1.9 mg/L (≈ 5.61 µM); in assay [3], 1.1 mg/L (≈ 3.25 µM); in assay [4], 2.4 mg/L (≈ 7.09 µM); in assay [5], 1.7 mg/L (≈ 5.02 µM); in assay [6], 1.8 mg/L (≈ 5.32 µM). Also, the EC50 in assay [7] was 1.2 mg/L (≈ 3.55 µM).
As for `CCOc1c(-c2occ(C)c2COC)ccc2c(CC)cccc12`, the EC50 in assay [1] was greater than 10 mg/L; in assay [2] it was greater than 10 mg/L; in assay [3], 4.9 mg/L (≈ 15.1 µM); in assay [4], greater than 10 mg/L; in [5] it was 5.9 mg/L (≈ 18.2 µM); in [6] it was greater than 10 mg/L. Also, the EC50 in [7] is greater than 10 mg/L.
On to `CCc1cccc2c(OC)c(-c3occ(C)c3COC)ccc12`, for which the EC50 in assay [1] is greater than 10 mg/L; in [2], greater than 10 mg/L; in [4], greater than 10 mg/L; in [5], 8.8 mg/L (≈ 28.4 µM); in [6], greater than 10 mg/L; in [7], 9.7 mg/L (≈ 31.3 µM).
On to `CCc1cccc2c(OC)c(-c3occ(C)c3CBr)ccc12`, for which the EC50 in assay [1] was greater than 10 mg/L; in [2], greater than 10 mg/L; in assay [4], greater than 10 mg/L; in assay [5], greater than 10 mg/L; in assay [6], greater than 10 mg/L; in [7], 4.6 mg/L (≈ 12.8 µM).
In the case of `CCOc1c(-c2occ(C)c2C(=O)O)ccc2c(CC)cccc12`, the EC50 in assay [1], in assay [2], in [3], in assay [4], in assay [5] and in [6] was greater than 10 mg/L in each case. The EC50 in assay [7] is greater than 10 mg/L.
`CCc1cccc2c(OC)c(-c3occ(C)c3C(=O)On3nnc4ccccc43)ccc12`: the EC50 in assay [1], in [2], in assay [3], in [4], in [5] and in [6] was greater than 10 mg/L throughout. Moreover, the EC50 in assay [7] was greater than 10 mg/L.
As for `CCOCc1c(C)coc1-c1ccc2c(CC)cccc2c1OC`, the EC50 was greater than 10 mg/L in assay [1]; greater than 10 mg/L in assay [2]; greater than 10 mg/L in [4]; greater than 10 mg/L in assay [5]; greater than 10 mg/L in assay [6]; 9.1 mg/L (≈ 28.1 µM) in assay [7].
Turning to `CCc1cccc2c(OC)c(-c3occ(C)c3COC(=O)CCN(CC)CC)ccc12`, the EC50 was greater than 10 mg/L in [1]; greater than 10 mg/L in assay [2]; 0.85 mg/L (≈ 2.01 µM) in assay [3]; greater than 10 mg/L in assay [4]; greater than 10 mg/L in assay [5]; greater than 10 mg/L in [6]. In addition, the EC50 in assay [7] is 1.7 mg/L (≈ 4.01 µM).
For `CCc1cccc2c(OC)c(-c3occ(C)c3CO)ccc12`, the EC50 in assay [1] is 7.2 mg/L (≈ 24.3 µM); in [2] it was 0.73 mg/L (≈ 2.46 µM); in assay [3] it was greater than 10 mg/L; in [4], 9.6 mg/L (≈ 32.4 µM); in assay [5], 6.6 mg/L (≈ 22.3 µM); in assay [6] it was 7.1 mg/L (≈ 24 µM). Further, the EC50 in assay [7] was greater than 10 mg/L. Also, the Ratio ED50 in assay [11] was greater than 13.7; in [12] it was 13.2; in [13], greater than 13.7; in assay [14], 9; in [15], 9; in [16], 9.
Regarding `CCOC(=O)c1c(C)coc1-c1ccc2c(CC)cccc2c1OC`, the EC50 in [1] amounted to 2.2 mg/L (≈ 6.5 µM); in assay [2] it was 2.5 mg/L (≈ 7.39 µM); in assay [3], 4.3 mg/L (≈ 12.7 µM); in [4] it was 3.8 mg/L (≈ 11.2 µM); in assay [5] it was 1.8 mg/L (≈ 5.32 µM); in assay [6], 2.2 mg/L (≈ 6.5 µM). Besides, in assay [7], the EC50 was 3.9 mg/L (≈ 11.5 µM).
For `CCc1cccc2c(OC)c(-c3occ(C)c3C(=O)NC)ccc12`, the EC50 in [1], in assay [2], in [3], in assay [4], in assay [5] and in [6] was greater than 10 mg/L in each case. Besides, in assay [7], the EC50 was greater than 10 mg/L.
`CCc1cccc2c(OC(C)=O)c(-c3occ(C)c3COC(C)=O)ccc12`: the EC50 in assay [1], in assay [2], in assay [3], in assay [4], in [5] and in [6] was greater than 10 mg/L throughout. Moreover, the EC50 in assay [7] is greater than 10 mg/L.
